Published values pooled from the literature.
Lines come from different studies, so protocols differ.
FLT3 R834Q: Receptor-type tyrosine-protein kinase FLT3 (FLT3, Homo sapiens, UniProt P36888, R834Q)
FLT3: Receptor-type tyrosine-protein kinase FLT3 (FLT3, Homo sapiens, UniProt P36888)
FLT3 K663Q: Receptor-type tyrosine-protein kinase FLT3 (FLT3, Homo sapiens, UniProt P36888, K663Q)
FLT3 N841I: Receptor-type tyrosine-protein kinase FLT3 (FLT3, Homo sapiens, UniProt P36888, N841I)
FLT3 D835Y: Receptor-type tyrosine-protein kinase FLT3 (FLT3, Homo sapiens, UniProt P36888, D835Y)

CC1CCCN1c1nccc(-c2cnn3ncccc23)n1 (centres unmarked) — remaining binding (FLT3 R834Q; binding; 1 µM): 100%
Nc1ncnc2occ(-c3ccc(NC(=O)Nc4cc(C(F)(F)F)ccc4F)cc3)c12 — remaining signal (FLT3; cell-free assay, inhibitor; 20 µM): 1.8%
Cc1ccc(C(=O)Nc2ccc(CN3CCN(C)CC3)c(C(F)(F)F)c2)cc1C#Cc1cnc2cccnn12 — remaining activity (FLT3; enzyme activity, inhibitor; 23.5 nM): 58%
Cc1sc(C(=O)NC2COC2)cc1-n1cc(NC(=O)Nc2c(F)cccc2Cl)cn1 — remaining activity (FLT3; enzyme activity, inhibitor; 10 µM): 69.1%
C[C@@H]1CCN(c2nccc(-c3cnn4ncccc34)n2)C1 — remaining binding (FLT3 K663Q; binding; 1 µM): 100%
O=C(c1ccc(Nc2nccc(-c3cc4ccccc4s3)n2)cc1)N1CCC(N2CCCC2)CC1 — remaining binding (FLT3 K663Q; binding, competition with immobilised ligand; 1 µM): 37%
Cc1ccc(NC(=O)c2ccc(C)c(C(F)(F)F)c2)cc1C#Cc1nn(C2CCC(O)CC2)c2ncnc(N)c12 (centres unmarked) — remaining signal (FLT3; cell-free assay; 10 µM): 73%
CN([C@@H]1CCc2c(CC(=O)O)c3cc(S(C)(=O)=O)ccc3n2C1)S(=O)(=O)c1ccc(F)cc1 — remaining binding (FLT3 N841I; cell-free assay, competition with immobilised ligand; 1 µM): 100%
Cc1cnc(NC2CCOCC2)nc1-n1cnc(C(=O)NC(CN)c2cc(F)cc(Cl)c2)c1 (centres unmarked) — remaining activity (FLT3 D835Y; enzyme activity, inhibitor, radiometric; 1 µM): 105%
CCN(CC)CCNC(=O)c1c(C)[nH]c(/C=C2\C(=O)Nc3ccc(F)cc32)c1C — remaining signal (FLT3; cell-free assay; 0.5 µM): 2.71%
N[C@@H]1CCN(c2nccc(-c3cnn4ncccc34)n2)C1 — remaining binding (Receptor-type tyrosine-protein kinase FLT3, autoinhibited (FLT3, Homo sapiens, UniProt P36888); binding; 1 µM): 100%
O=[N+]([O-])c1cccc2[nH]c(CNc3nc(N4CCOCC4)nc4c3ncn4-c3ccsc3)nc12 — binding vs control (FLT3 K663Q; binding, competition with immobilised ligand; 10 µM): 5.2%
Cc1cnc(Nc2ccc(C(=O)N3CCC(N4CCCC4)CC3)cc2)nc1-c1cc2ccccc2s1 — remaining binding (FLT3; binding, competition with immobilised ligand; 1 µM): 1.6%
CC(C)CC(=O)N1CCc2nc(-c3ccc(Br)cc3)nc(N(C)Cc3ccccc3)c2C1 — remaining binding (FLT3 D835Y; cell-free assay, competition with immobilised ligand; 0.1 µM): 100%
O=C(NCCCN1CCOCC1)c1ccc(Nc2nccc(-c3cc4ccccc4s3)n2)cc1 — remaining binding (FLT3 N841I; binding, competition with immobilised ligand; 1 µM): 9.2%
F[C@@H]1CCN(c2nccc(-c3cnn4ncccc34)n2)C1 — remaining binding (FLT3 N841I; binding; 1 µM): 100%
CCCOc1ccc(OC)c(F)c1C(=O)c1ccc(C(=O)N[C@@H]2CNC[C@H]2NC(=O)c2ccc3[nH]ncc3c2)cc1 — remaining activity (FLT3; enzyme activity, inhibitor; 10 µM): 32%
O=C(c1ccc(Nc2ncc(Cl)c(-c3cc4ccccc4s3)n2)cc1)N1CCC(N2CCCC2)CC1 — remaining binding (FLT3 R834Q; binding, competition with immobilised ligand; 1 µM): 11%
O=c1nc(-c2ccccn2)sc2ccccc12 — remaining binding (FLT3 N841I; binding, competition with immobilised ligand; 1 µM): 74%
CN(CCCC(F)(F)F)c1nccc(-c2cnn3ncccc23)n1 — remaining binding (Receptor-type tyrosine-protein kinase FLT3 (FLT3, Homo sapiens, UniProt P36888, D835H); binding; 1 µM): 96%
CN(C)C1CCN(CC#Cc2nn(C3CCCC3)c3nc(NCc4ccccc4)ncc23)C1 (centres unmarked) — inhibition (FLT3; enzyme activity, inhibitor, FRET; 10 µM): 59%
c1cnn2ncc(-c3ccnc(N4CCC45COC5)n3)c2c1 — remaining binding (FLT3 D835Y; binding; 1 µM): 62%
Cc1c(NC(=O)c2cc(C(N)=O)nc3cc(F)ccc23)c(C(F)(F)F)nn1Cc1ccc(C#N)cc1 — remaining binding (FLT3; cell-free assay, competition with immobilised ligand; 1 µM): 99%
CCN(CC)CCNC(=O)c1c(C)[nH]c(/C=C2\C(=O)Nc3ccc(F)cc32)c1C — remaining activity (FLT3; enzyme activity, inhibitor; 1 µM): 1%
C[S+]([O-])c1ccc(-c2nc(-c3ccncc3)c(-c3ccc(F)cc3)[nH]2)cc1 (centres unmarked) — remaining signal (FLT3; cell-free assay; 0.5 µM): 91.5%
CN(C)c1ncc(F)c(-c2cnn3ncccc23)n1 — remaining binding (FLT3 D835Y; binding; 1 µM): 100%
CCCOc1ccc([C@H]2[C@H](C(=O)O)[C@@H](c3ccc4c(c3)OCO4)CN2CC(=O)Nc2c(CC)cccc2CC)cc1 — remaining binding (FLT3 N841I; cell-free assay, competition with immobilised ligand; 1 µM): 93%
Cc1ccc(C(=O)NCc2ccsc2)cc1C#Cc1cn(C(C)C)c2ncnc(N)c12 — activity vs control (FLT3; enzyme activity, inhibitor; 1 µM): 80%
Cn1nc(C(F)(F)F)cc1-c1cnc(N2CCc3cc(S(=O)(=O)Nc4c(F)cc(Cl)cc4F)cc(N4CCCC4=O)c32)nc1 — remaining binding (FLT3 N841I; cell-free assay, competition with immobilised ligand; 1 µM): 94%
COc1cc2ncnc(Nc3ccc(F)c(Cl)c3)c2cc1OCCCN1CCOCC1 — remaining signal (FLT3; cell-free assay; 0.5 µM): 56.5%
Cc1cc(NC(=O)c2cccc3cc(-c4cccc5[nH]nc(N)c45)ccc23)ccc1F — activity vs control (FLT3 D835Y; enzyme activity, inhibitor; 0.1 µM): 98%
C[C@H](c1ccc(F)cc1)N(Cc1cccc(C(=O)O)c1)C(=O)c1cnc2ccccc2c1 — remaining binding (Receptor-type tyrosine-protein kinase FLT3 (FLT3, Homo sapiens, UniProt P36888, ITD); cell-free assay, competition with immobilised ligand; 1 µM): 100%
O=C1Nc2ccc(Cl)cc2C1=Cc1cc(Cl)c(O)c(Cl)c1 — remaining signal (FLT3; cell-free assay; 0.5 µM): 26.5%
CN(C)CC#Cc1ccc(OCCCc2sc(N3CCc4cccc(C(=O)Nc5nc6ccccc6s5)c4C3)nc2C(=O)O)c(F)c1 — remaining binding (Receptor-type tyrosine-protein kinase FLT3 (FLT3, Homo sapiens, UniProt P36888, D835V/ITD); cell-free assay, competition with immobilised ligand; 1 µM): 100%
O=C(c1ccc(Nc2ncc(Cl)c(-c3ccc(Cl)s3)n2)cc1)N1CCC(N2CCCC2)CC1 — remaining binding (FLT3 K663Q; binding, competition with immobilised ligand; 1 µM): 1.3%
